The source of these data is ChEMBL document CHEMBL1275590, “Novel arylimidamides for treatment of visceral leishmaniasis” (Antimicrob Agents Chemother, 2010).

For data set [1], the system named is Mus musculus. As to the kind of experiment: Toxicity in BALB/c mouse assessed as tremor at 50 mg/kg/day, ip administered for five days. The format is organism-based. Also noted: route intraperitoneal. The following applies: in vivo. The method, boiled down: (§1)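 Acute overt toxicity was checked in uninfected female BALB/c mice before the efficacy work. Compounds were given intraperitoneally once daily for 5 days, and mice were watched for clinical signs such as ruffled fur, hypoactivity, tremors, ataxia and startle, and for survival.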

Data set [2] has as its system Mus musculus. Kind of data set: Toxicity in BALB/c mouse assessed as hyperactivity at 150 mg/kg/day, po administered for five days measured on day 5. The format is organism-based. More on the design: route oral. The following applies: in vivo. In outline:
(§2)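 Female BALB/c mice (n = 5 per dose), dosed once daily for 5 consecutive days p.o. (20 ml/kg) or i.v. (10 ml/kg) with compound in sterile water, prepared fresh daily under yellow light. Vehicle controls n = 5 per route. Clinical observations, body weights, serum chemistry and hematology on day 6 before necropsy; histopathology of formalin-fixed tissues. Chemistry analysed by one-way ANOVA with Dunnett's posttest.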

Data set [3] relates to Mus musculus. Kind of data set: AUC (0 to infinity) in Swiss Webster mouse at 66 mg/kg, po by HPLC-MS/MS analysis. The format is ADME, organism-based, Plasma. More on the design: time infinity, dose 66 mg/kg, route oral. The following applies: in vivo. The method, boiled down:
(§3)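 Male Swiss Webster mice, n = 3 per time point. For i.v., the compound was dissolved in sterile water, diluted 1:1 with 2× saline, and given as a tail-vein bolus over ~10–20 s. For p.o., it was given by gavage in sterile water. Dose volume was 5 ml/kg. Terminal plasma was taken from 5 min to 72 h and measured by HPLC-MS/MS (calibration 2.5–10,000 nM). Parameters came from noncompartmental analysis.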

For data set [4], the system named is Mus musculus. Kind of data set: Hepatotoxicity in BALB/c mouse assessed as ALT level in serum at 150 mg/kg/day, po administered for five days (Rvb= 36 U/L). The format is toxicity, organism-based. More on the design: route oral. The following applies: in vivo.
Data set [5] can be described thus: Tmax in Swiss Webster mouse at 1 mg/kg, iv by HPLC-MS/MS analysis. As to conditions: in vivo. Also noted: dose 1 mg/kg, route intravenous. The format is ADME, organism-based. In outline: (§4)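 Male Swiss Webster mice (n = 3 per time point), single dose by oral gavage (sterile water solution) or tail-vein bolus i.v. (water diluted 1:1 with 2× saline, over ~10–20 s); dose volume 5 ml/kg. Terminal blood sampled from 5 min to 72 h postdose; plasma quantified by HPLC-MS/MS (positive-ion SRM). Noncompartmental analysis gave Cmax, Tmax, AUC0-∞, CL, Vss; bioavailability from p.o. versus i.v. exposure.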

Data set [6] concerns Mus musculus. Kind of data set: Toxicity in BALB/c mouse assessed as tendency to startle at 50 mg/kg/day, ip administered for five days. The format is organism-based. Also noted: route intraperitoneal. As to conditions: in vivo. In outline:
as §1

Data set [7] in a line: Tmax in Swiss Webster mouse at 4.9 mg/kg, iv by HPLC-MS/MS analysis. The format is ADME, organism-based. Also noted: dose 4.9 mg/kg, route intravenous. The following applies: in vivo. The method, boiled down: as §4
Data set [8] has as its system Mus musculus. As to the kind of experiment: Toxicity in BALB/c mouse assessed as occurrence of tremor at 150 mg/kg/day, po administered for five days measured on day 4. The format is organism-based. Also noted: route oral. The following applies: in vivo. The method, boiled down: as §2
The subject of data set [9] is Mus musculus. As to the kind of experiment: Hepatotoxicity in BALB/c mouse assessed as alkaline phosphatase level in serum at 10 mg/kg/day, iv administered for five days (Rvb= 134 U/L). The following applies: in vivo. The format is toxicity, organism-based. Also noted: route intravenous.
For data set [10], the system named is Leishmania donovani. Kind of data set: Antileishmanial activity against Leishmania donovani WR378 infected in golden Syrian hamster assessed as reduction in liver parasitemia at 10 mg/kg/day, po administered for five days. The format is functional. The following applies: 120 h. The method, boiled down:
(§5)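 11-day golden hamster VL model adapted from an 8-day method, using L. donovani WR378 metacyclic promastigotes. Dosing was oral, once daily for 5 days. Animals were euthanized on day 11 post-infection. Liver, spleen and femoral bone marrow (flushed with Schneider's medium) were harvested.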

A short description of data set [11]: Drug level in Swiss Webster mouse liver at 70 mg/kg, po after 2 hrs by HPLC/UV analysis. The following applies: read-out: Drug uptake.
A short description of data set [12]: Drug level in Swiss Webster mouse spleen at 5 mg/kg, iv after 2 hrs by HPLC/UV analysis. As to conditions: read-out: Drug uptake.
Data set [13] in a line: Drug level in Swiss Webster mouse kidney at 5 mg/kg, iv after 2 hrs by HPLC/UV analysis. As to conditions: read-out: Drug uptake.
Data set [14] is described as follows: Induction of mutagenicity in Salmonella serovar Typhimurium TA 98 assessed as number of revertant colonies at 500 ug by Ames assay in presence of Aroclor 1254-induced rat liver S9 metabolic activation system. The format is toxicity, subcellular, Salmonella enterica subsp. enterica serovar Typhimurium. In outline:
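Plate incorporation test, S. Typhimurium TA98 (and TA100), with or without Aroclor 1254-induced rat liver S9 (10% vol/vol). Compound dissolved in sterile water, serially diluted to 1–1,000 or 1–500 μg/plate. Positive controls: 2-nitrofluorene and sodium azide without S9, 2-aminoanthracene with S9; water and DMSO vehicle controls. Revertant colonies and background lawn scored; mutagen if mean revertants ≥2-fold solvent control. Single experiment.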
In general terms: The Ames test uses bacterial strains that need an amino acid and regain growth without it when mutated back.

Data set [15] can be described thus: AUC (0 to infinity) in Swiss Webster mouse at 5 mg/kg, iv by HPLC-MS/MS analysis. The format is ADME, organism-based. More on the design: time infinity, dose 5 mg/kg, route intravenous. The following applies: plasma. The method, boiled down: as §3
Data set [16] can be described thus: Volume of distribution in Swiss Webster mouse at 5 mg/kg, iv by HPLC-MS/MS analysis. The following applies: in vivo. The format is ADME, organism-based. Also noted: dose 5 mg/kg, route intravenous. The method, boiled down:
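Male Swiss Webster mice (n = 3 per time point) got a single tail-vein bolus over ~10 to 20 s, 5 ml/kg. Compound was dissolved in sterile water at 2× and diluted 1:1 with 2× saline. Terminal blood was taken from 5 min to 72 h, and plasma was quantified by HPLC-MS/MS. Vss came from noncompartmental analysis.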

Data set [17] relates to Mus musculus. Kind of data set: Toxicity in BALB/c mouse assessed as hypoactivity at 50 mg/kg/day, ip administered for five days. The format is organism-based. Also noted: route intraperitoneal. As to conditions: in vivo.
Data set [18] can be described thus: Induction of mutagenicity in Salmonella serovar Typhimurium TA 100 assessed as number of revertant colonies at 50 ug by Ames assay in presence of Aroclor 1254-induced rat liver S9 metabolic activation system. The format is toxicity, subcellular, Salmonella enterica subsp. enterica serovar Typhimurium. In outline: (§6)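 Ames plate incorporation with S. Typhimurium TA98 and TA100, with or without Aroclor 1254-induced rat liver S9 (10% vol/vol). Compound was dissolved in sterile water and serially diluted to 1–500 μg/plate. Positive controls were 2-nitrofluorene and sodium azide without S9, and 2-aminoanthracene with S9; sterile water and DMSO served as vehicles. Revertant colonies and background lawn were scored. A mutagen was defined as a mean revertant count at least 2-fold over solvent control. Single experiment.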

Data set [19] is described as follows: Induction of mutagenicity in Salmonella serovar Typhimurium TA 98 assessed as number of revertant colonies at 100 ug by Ames assay in presence of Aroclor 1254-induced rat liver S9 metabolic activation system. The format is toxicity, subcellular, Salmonella enterica subsp. enterica serovar Typhimurium. In outline:
as §6

A short description of data set [20]: Induction of mutagenicity in Salmonella serovar Typhimurium TA 100 assessed as number of revertant colonies at 5 ug by Ames assay in presence of Aroclor 1254-induced rat liver S9 metabolic activation system. The format is toxicity, subcellular, Salmonella enterica subsp. enterica serovar Typhimurium. The method, boiled down: as §6
The subject of data set [21] is Mus musculus. As to the kind of experiment: Hepatotoxicity in BALB/c mouse assessed as alkaline phosphatase level in serum at 30 mg/kg/day, iv administered for five days (Rvb= 134 U/L). The format is toxicity, organism-based. As to conditions: in vivo. More on the design: route intravenous.
Data set [22] concerns Leishmania donovani. As to the kind of experiment: Antileishmanial activity against Leishmania donovani WR378 infected in golden Syrian hamster assessed as reduction in bone marrow parasitemia at 100 mg/kg/day, po administered for five days. The following applies: 120 h. The format is functional. In outline: as §5
Data set [23] relates to Mus musculus. Kind of data set: Toxicity in BALB/c mouse at 100 mg/kg/day, po administered for five days. The format is organism-based. More on the design: route oral. As to conditions: in vivo. The method, boiled down: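 Five-day repeat-dose study in female BALB/c mice (n = 5 per dose level): oral dosing once daily for five consecutive days in sterile water prepared fresh daily under yellow light, 20 ml/kg. Vehicle controls received sterile water only. Clinical observations and body weights were recorded, with blood for hematology and serum chemistry taken on day 6 before necropsy. A veterinary pathologist examined formalin-fixed tissues.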

The subject of data set [24] is Mus musculus. As to the kind of experiment: Toxicity in BALB/c mouse assessed as occurrence of tremor at 20 mg/kg/day, iv administered for five days measured on day 2. The format is organism-based. Also noted: route intravenous. The following applies: in vivo. The method, boiled down: as §2

Usually AUC stands for the area under the concentration-time curve, a measure of exposure. A low value points to low exposure. The term Tmax denotes the time at which the peak concentration occurs. Regarding `CCOc1cc(NC(=N)c2ccccn2)ccc1-c1ccc(-c2ccc(NC(=N)c3ccccn3)cc2OCC)o1`, the Activity result in the data set on Mus musculus [1] is “Toxic”; in the data set on Mus musculus [2], “Toxic”; in the data set on Mus musculus [4], 220 U/L; in the data set with Mus musculus [6], “Toxic”; in the data set with Mus musculus [8], “Toxic”; in the data set on Mus musculus [9], 118 U/L. In the data set with Mus musculus [3], the AUC came out at 5.6 µM·h. Moreover, the Tmax in [5] and in data set [7] was 5 min each time.

What is called inhibition in vivo is the share of the control response that was lost under treatment. The AUC(0-inf) is total exposure, with the tail of the curve extrapolated. What is called Vd is the apparent volume that relates the amount in the body to the concentration in plasma or blood. `CC(C)Oc1cc(NC(=N)c2ccccn2)ccc1-c1ccc(-c2ccc(NC(=N)c3ccccn3)cc2OC(C)C)o1`: the inhibition in vivo at 10 mg/kg/day in the data set on Leishmania donovani [10] came out at 10%. The concentration at 2 h in data set [11] is 45.8 µM; in data set [12], 13.5 µM; in data set [13] it was 12.7 µM. Further, the Activity in [14] is listed as 47; in the data set with Mus musculus [17] it was “Toxic”; in data set [18], 135; in [19], 38; in data set [20], 154; in the data set on Mus musculus [21] it was 118 U/L. The Activity result is recorded as “Non-toxic” in the data set on Mus musculus [23] and “Toxic” in the data set with Mus musculus [24]. Also, the AUC(0-inf) in data set [15] was 9.53 µM·h. This molecule showed a volume of distribution (Vd) in data set [16] of 15 L/kg. In addition, the inhibition in vivo at 100 mg/kg/day in the data set on Leishmania donovani [22] was determined as 92%.
